Measurements: ChEMBL document CHEMBL3627671, “Novel derivatives of nitro-substituted salicylic acids: Synthesis, antimicrobial activity and cytotoxicity” (Bioorg Med Chem, 2015)
Values after ≈ are worked out from the molar mass of the structure shown.

Experiments:
[1] = system: Mycobacterium tuberculosis; assay: Antimycobacterial activity against Mycobacterium tuberculosis H37Rv 331/88 after 14 days; format: functional; settings: H37Rv 331/88, 336 h
[2] = system: Mycobacterium tuberculosis; assay: Antimycobacterial activity against Mycobacterium tuberculosis H37Rv 331/88 after 21 days; format: functional; settings: H37Rv 331/88, 504 h
Mycobacterium avium [3] = assay: Antimycobacterial activity against Mycobacterium avium 330/80 after 14 days; format: functional; settings: 330/80, 336 h
Mycobacterium avium [4] = assay: Antimycobacterial activity against Mycobacterium avium 330/80 after 21 days; format: functional; settings: 330/80, 504 h
Mycobacterium kansasii [5] = assay: Antimycobacterial activity against Mycobacterium kansasii 235/80 after 7 days; format: functional; settings: 235/80, 168 h
Method in brief: (§1)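 Šula's semisynthetic medium micromethod at 37 °C, read after 7, 14 and 21 days. The 1.0 McFarland suspension was diluted 10^-4. MIC determined. 6509/96 is a clinical isolate.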

Mycobacterium kansasii [6] = assay: Antimycobacterial activity against Mycobacterium kansasii 235/80 after 14 days; format: functional; settings: 235/80, 336 h; method in brief: as §1
Mycobacterium kansasii [7] = assay: Antimycobacterial activity against Mycobacterium kansasii 235/80 after 21 days; format: functional; settings: 235/80, 504 h; method in brief: as §1
Mycobacterium kansasii [8] = assay: Antimycobacterial activity against Mycobacterium kansasii 6509/96 after 7 days; format: functional; settings: 6509/96, 168 h; method in brief: as §1
Mycobacterium kansasii [9] = assay: Antimycobacterial activity against Mycobacterium kansasii 6509/96 after 14 days; format: functional; settings: 6509/96, 336 h; method in brief: as §1
Mycobacterium kansasii [10] = assay: Antimycobacterial activity against Mycobacterium kansasii 6509/96 after 21 days; format: functional; settings: 6509/96, 504 h; method in brief: as §1
HepG2 = assay: Cytotoxicity against human HepG2 cells after 24 hrs […]; format: cell-based; settings: HepG2, 24 h
[11] = Selectivity index, ratio of CI50 for human HepG2 cells to MIC100 for Mycobacterium tuberculosis H37Rv 331/88
Staphylococcus aureus [12] = assay: Antibacterial activity against Staphylococcus aureus CCM 4516/08 after 24 hrs by microdilution broth method; format: functional; settings: CCM 4516/08, 24 h
Staphylococcus aureus [13] = assay: Antibacterial activity against Staphylococcus aureus CCM 4516/08 after 48 hrs by microdilution broth method; format: functional; settings: CCM 4516/08, 48 h
Staphylococcus aureus [14] = assay: Antibacterial activity against methicillin-resistant Staphylococcus aureus H 5996/08 after 24 hrs by microdilution broth method; format: functional; settings: H 5996/08, 24 h
Staphylococcus aureus [15] = assay: Antibacterial activity against methicillin-resistant Staphylococcus aureus H 5996/08 after 48 hrs by microdilution broth method; format: functional; settings: H 5996/08, 48 h
[16] = system: Staphylococcus epidermidis; assay: Antibacterial activity against Staphylococcus epidermidis H 6966/08 after 24 hrs by microdilution broth method; format: functional; settings: H 6966/08, 24 h
Method in brief: (§2)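 Mueller-Hinton broth microdilution (modified M07-A07), pH 7.4 (±0.2). Compounds dissolved in DMSO, tested at final 500 to 0.49 µmol/L. Inoculum in sterile water matched to 0.5 McFarland. Incubated in the dark, humid atmosphere, 35 °C, read at 24 and 48 h visually and at 540 nm. MIC taken as ≥95% growth reduction (IC95) versus control.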

[17] = system: Staphylococcus epidermidis; assay: Antibacterial activity against Staphylococcus epidermidis H 6966/08 after 48 hrs by microdilution broth method; format: functional; settings: H 6966/08, 48 h; method in brief: as §2
Enterococcus sp. [18] = assay: Antibacterial activity against Enterococcus sp. J 14365/08 after 24 hrs by microdilution broth method; format: functional; settings: J 14365/08, 24 h; method in brief: as §2
Enterococcus sp. [19] = assay: Antibacterial activity against Enterococcus sp. J 14365/08 after 48 hrs by microdilution broth method; format: functional; settings: J 14365/08, 48 h; method in brief: as §2
Escherichia coli [20] = assay: Antibacterial activity against Escherichia coli CCM4517 after 24 hrs by microdilution broth method; format: functional; settings: CCM4517, 24 h; method in brief: as §2
Escherichia coli [21] = assay: Antibacterial activity against Escherichia coli CCM4517 after 48 hrs by microdilution broth method; format: functional; settings: CCM4517, 48 h; method in brief: as §2
Klebsiella pneumoniae [22] = assay: Antibacterial activity against Klebsiella pneumoniae D 11750/08 after 24 hrs by microdilution broth method; format: functional; settings: D 11750/08, 24 h; method in brief: as §2
Klebsiella pneumoniae [23] = assay: Antibacterial activity against Klebsiella pneumoniae D 11750/08 after 48 hrs by microdilution broth method; format: functional; settings: D 11750/08, 48 h; method in brief: as §2
Klebsiella pneumoniae [24] = assay: Antibacterial activity against ESBL-positive Klebsiella pneumoniae J 14368/08 after 24 hrs by microdilution broth method; format: functional; settings: J 14368/08, 24 h; method in brief: as §2
Klebsiella pneumoniae [25] = assay: Antibacterial activity against ESBL-positive Klebsiella pneumoniae J 14368/08 after 48 hrs by microdilution broth method; format: functional; settings: J 14368/08, 48 h; method in brief: as §2
Pseudomonas aeruginosa [26] = assay: Antibacterial activity against Pseudomonas aeruginosa CCM 1961 after 24 hrs by microdilution broth method; format: functional; settings: CCM 1961, 24 h; method in brief: as §2
Pseudomonas aeruginosa [27] = assay: Antibacterial activity against Pseudomonas aeruginosa CCM 1961 after 48 hrs by microdilution broth method; format: functional; settings: CCM 1961, 48 h; method in brief: as §2
Candida albicans [28] = assay: Antifungal activity against Candida albicans ATCC 44859 after 24 hrs by microdilution broth method; format: functional; settings: ATCC 44859, 24 h
Method in brief: (§3)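 CLSI M27-A3 broth microdilution in RPMI 1640 with glutamine, buffered to pH 7.0 with MOPS; DMSO diluent. Yeast inoculum 5 × 10^3 ± 0.2 CFU/mL. Moulds grown on Sabouraud agar 3–10 days before spore harvest, final inoculum 0.5-5 × 10^4 CFU/mL, checked in a Bürker chamber. Incubated dark, humid, 35 °C, read at 24 and 48 h visually and at 540 nm. MIC taken as ≥80% (yeasts) or ≥50% (filamentous) growth reduction versus control.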

Candida albicans [29] = assay: Antifungal activity against Candida albicans ATCC 44859 after 48 hrs by microdilution broth method; format: functional; settings: ATCC 44859, 48 h; method in brief: as §3
Candida tropicalis [30] = assay: Antifungal activity against Candida tropicalis 156 after 24 hrs by microdilution broth method; format: functional; settings: Candida tropicalis, 156, 24 h; method in brief: as §3
Candida tropicalis [31] = assay: Antifungal activity against Candida tropicalis 156 after 48 hrs by microdilution broth method; format: functional; settings: Candida tropicalis, 156, 48 h; method in brief: as §3
Pichia kudriavzevii [32] = assay: Antifungal activity against Candida krusei E28 after 24 hrs by microdilution broth method; format: functional; settings: E28, 24 h; method in brief: as §3
Pichia kudriavzevii [33] = assay: Antifungal activity against Candida krusei E28 after 48 hrs by microdilution broth method; format: functional; settings: E28, 48 h; method in brief: as §3
Nakaseomyces glabratus [34] = assay: Antifungal activity against Candida glabrata 20/I after 24 hrs by microdilution broth method; format: functional; method in brief: as §3
Nakaseomyces glabratus [35] = assay: Antifungal activity against Candida glabrata 20/I after 48 hrs by microdilution broth method; format: functional; method in brief: as §3
Trichosporon asahii [36] = assay: Antifungal activity against Trichosporon asahii 1188 after 24 hrs by microdilution broth method; format: functional; settings: Trichosporon asahii, 1188, 24 h; method in brief: as §3
Trichosporon asahii [37] = assay: Antifungal activity against Trichosporon asahii 1188 after 48 hrs by microdilution broth method; format: functional; settings: Trichosporon asahii, 1188, 48 h; method in brief: as §3
Aspergillus fumigatus [38] = assay: Antifungal activity against Aspergillus fumigatus 231 after 24 hrs by microdilution broth method; format: functional; settings: Aspergillus fumigatus, 231, 24 h; method in brief: as §3
Aspergillus fumigatus [39] = assay: Antifungal activity against Aspergillus fumigatus 231 after 48 hrs by microdilution broth method; format: functional; settings: Aspergillus fumigatus, 231, 48 h; method in brief: as §3
Lichtheimia corymbifera [40] = assay: Antifungal activity against Absidia corymbifera 272 after 24 hrs by microdilution broth method; format: functional; settings: Lichtheimia corymbifera, 272, 24 h; method in brief: as §3
Lichtheimia corymbifera [41] = assay: Antifungal activity against Absidia corymbifera 272 after 48 hrs by microdilution broth method; format: functional; settings: Lichtheimia corymbifera, 272, 48 h; method in brief: as §3
[42] = system: Trichophyton mentagrophytes; assay: Antifungal activity against Trichophyton mentagrophytes 445 after 24 hrs by microdilution broth method; format: functional; settings: Trichophyton mentagrophytes, 445, 24 h
[43] = system: Trichophyton mentagrophytes; assay: Antifungal activity against Trichophyton mentagrophytes 445 after 48 hrs by microdilution broth method; format: functional; settings: Trichophyton mentagrophytes, 445, 48 h

O=C(Nc1cc(C(F)(F)F)cc(C(F)(F)F)c1)c1cccc([N+](=O)[O-])c1O
MIC [1]: 8 µM (≈ 3.15 µg/mL)
MIC [2]: 8 µM (≈ 3.15 µg/mL)
MIC (Mycobacterium avium [3]): 125 µM (≈ 49.3 µg/mL)
MIC (Mycobacterium avium [4]): 125 µM (≈ 49.3 µg/mL)
MIC (Mycobacterium kansasii [5]): 16 µM (≈ 6.31 µg/mL)
MIC (Mycobacterium kansasii [6]): 32 µM (≈ 12.6 µg/mL)
MIC (Mycobacterium kansasii [7]): 32 µM (≈ 12.6 µg/mL)
MIC (Mycobacterium kansasii [8]): 32 µM (≈ 12.6 µg/mL)
MIC (Mycobacterium kansasii [9]): 32 µM (≈ 12.6 µg/mL)
MIC (Mycobacterium kansasii [10]): 32 µM (≈ 12.6 µg/mL)
IC50 (HepG2): 7.4 µM
Selectivity Index [11]: 0.925

O=C(Nc1cccc(I)c1)c1ccc([N+](=O)[O-])cc1O
MIC [1]: 16 µM (≈ 6.15 µg/mL)
MIC [2]: 16 µM (≈ 6.15 µg/mL)
MIC (Mycobacterium avium [3]): 32 µM (≈ 12.3 µg/mL)
MIC (Mycobacterium avium [4]): 62.5 µM (≈ 24 µg/mL)
MIC (Mycobacterium kansasii [5]): 8 µM (≈ 3.07 µg/mL)
MIC (Mycobacterium kansasii [6]): 16 µM (≈ 6.15 µg/mL)
MIC (Mycobacterium kansasii [7]): 16 µM (≈ 6.15 µg/mL)
MIC (Mycobacterium kansasii [8]): 16 µM (≈ 6.15 µg/mL)
MIC (Mycobacterium kansasii [9]): 16 µM (≈ 6.15 µg/mL)
MIC (Mycobacterium kansasii [10]): 16 µM (≈ 6.15 µg/mL)
MIC (Staphylococcus aureus [12]): 3.9 µM (≈ 1.5 µg/mL)
MIC (Staphylococcus aureus [13]): 3.9 µM (≈ 1.5 µg/mL)
MIC (Staphylococcus aureus [14]): 3.9 µM (≈ 1.5 µg/mL)
MIC (Staphylococcus aureus [15]): 3.9 µM (≈ 1.5 µg/mL)
MIC [16]: 15.6 µM (≈ 6 µg/mL)
MIC [17]: 15.6 µM (≈ 6 µg/mL)
MIC (Enterococcus sp. [18]): > 500 µM
MIC (Enterococcus sp. [19]): > 500 µM
MIC (Escherichia coli [20]): > 500 µM
MIC (Escherichia coli [21]): > 500 µM
MIC (Klebsiella pneumoniae [22]): > 500 µM
MIC (Klebsiella pneumoniae [23]): > 500 µM
MIC (Klebsiella pneumoniae [24]): > 500 µM
MIC (Klebsiella pneumoniae [25]): > 500 µM
MIC (Pseudomonas aeruginosa [26]): > 500 µM
MIC (Pseudomonas aeruginosa [27]): > 500 µM
MIC (Candida albicans [28]): > 500 µM
MIC (Candida albicans [29]): > 500 µM
MIC (Candida tropicalis [30]): > 500 µM
MIC (Candida tropicalis [31]): > 500 µM
MIC (Pichia kudriavzevii [32]): > 500 µM
MIC (Pichia kudriavzevii [33]): > 500 µM
MIC (Nakaseomyces glabratus [34]): > 500 µM
MIC (Nakaseomyces glabratus [35]): > 500 µM
MIC (Trichosporon asahii [36]): > 500 µM
MIC (Trichosporon asahii [37]): > 500 µM
MIC (Aspergillus fumigatus [38]): > 500 µM
MIC (Aspergillus fumigatus [39]): > 500 µM
MIC (Lichtheimia corymbifera [40]): > 500 µM
MIC (Lichtheimia corymbifera [41]): > 500 µM
MIC [42]: > 500 µM
MIC [43]: > 500 µM
